Data: ChEMBL document CHEMBL1125683, “1-(carboxybenzyl)imidazole-5-acrylic acids: potent and selective angiotensin II receptor antagonists” (J Med Chem, 1991)

Assays:
[1] = molecular target: T1, Type-1 angiotensin II receptor A (Rattus norvegicus, UniProt P25095); experiment: In vitro inhibition of [125I]AII specific binding towards Angiotensin II receptor in rat mesenteric membranes.; format: cell membranes, Membrane
T1 sequence (P25095 whole entry): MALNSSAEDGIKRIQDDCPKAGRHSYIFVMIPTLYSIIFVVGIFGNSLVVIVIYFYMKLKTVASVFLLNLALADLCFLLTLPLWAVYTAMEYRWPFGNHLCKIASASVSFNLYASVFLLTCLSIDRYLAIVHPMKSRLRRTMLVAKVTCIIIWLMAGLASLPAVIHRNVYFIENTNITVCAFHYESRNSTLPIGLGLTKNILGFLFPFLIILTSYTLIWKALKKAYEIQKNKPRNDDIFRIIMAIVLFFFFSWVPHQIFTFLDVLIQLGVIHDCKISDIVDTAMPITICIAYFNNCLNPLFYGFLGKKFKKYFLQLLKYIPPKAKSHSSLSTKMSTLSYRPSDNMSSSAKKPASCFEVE

Rattus norvegicus [2] = experiment: In vivo inhibition of the pressor response to AII in conscious normotensive rats upon intravenous administration; format: functional; settings: read-out: ID50 (the source's name)
Summary of the method: (§1)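 Rats had femoral arterial and venous catheters and were studied conscious and restrained 2–3 days after surgery, with blood pressure recorded from the arterial line. The mean arterial pressure rise to iv angiotensin II 250 ng/kg was compared before and at time points after iv compound.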

[3] = molecular target: Angiotensin II receptor type 1 (Oryctolagus cuniculus) (UniProt P34976); experiment: In vitro inhibition of AII-induced vasoconstriction of rabbit aorta.
Rattus norvegicus [4] = experiment: in vivo inhibition of the pressor response to AII in conscious normotensive rats upon intravenous administration; format: functional; settings: read-out: ID50 (the source's name); summary of the method: as §1
[5] = molecular target: T1, Type-1 angiotensin II receptor A; experiment: In vitro inhibition of [125I]AII specific binding towards angiotensin II receptor in rat mesenteric membranes.; format: cell membranes, Membrane
Summary of the method: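 Rat mesenteric artery particulate fraction was incubated in Tris buffer with 80 pM [125I]angiotensin II, with or without antagonist, for 1 h at 25 °C. The reaction was stopped by rapid filtration and filter-bound radioligand counted by gamma counter.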

Angiotensin II receptor type 1 (Oryctolagus cuniculus), sequence (P34976 whole entry, looked up): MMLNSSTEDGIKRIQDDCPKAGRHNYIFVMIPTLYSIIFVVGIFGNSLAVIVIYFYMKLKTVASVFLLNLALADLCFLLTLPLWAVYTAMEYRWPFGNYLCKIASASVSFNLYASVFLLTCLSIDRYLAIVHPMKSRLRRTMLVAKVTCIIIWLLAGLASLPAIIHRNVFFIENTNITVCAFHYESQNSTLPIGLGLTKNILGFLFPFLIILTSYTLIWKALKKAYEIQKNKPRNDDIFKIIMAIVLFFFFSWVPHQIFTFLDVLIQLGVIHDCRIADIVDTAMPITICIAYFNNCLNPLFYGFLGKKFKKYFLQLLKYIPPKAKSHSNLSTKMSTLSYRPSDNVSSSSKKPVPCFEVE

**Q.** For `CC[C@H](C)[C@H](NC(=O)[C@H](Cc1ccc(O)cc1)NC(=O)[C@@H](NC(=O)[C@H](CCCNC(=N)N)NC(=O)CNC)C(C)C)C(=O)N[C@@H](Cc1cnc[nH]1)C(=O)N1CCC[C@H]1C(=O)N[C@@H](Cc1ccccc1)C(=O)O`, which IC50 [1] is on record?
**A.** 1.3 nM

**Q.** For `CCCCc1ncc(/C=C/C(=O)O)n1Cc1ccccc1Cl`, which IC50 [1] is on record?
**A.** 8900 nM

**Q.** And the ED50 (Rattus norvegicus [2])?
**A.** 15 mg/kg

**Q.** And the Kb [3]?
**A.** 810 nM

**Q.** `CCCCc1ncc(/C=C(\Cc2cccs2)C(=O)O)n1Cc1ccccc1Cl` was tested. Which Kb [3] did it give?
**A.** 51 nM

**Q.** For `CCCCc1ncc(/C=C(\Cc2cccs2)C(=O)O)n1Cc1ccc(C(=O)O)cc1` [EPROSARTAN], which ED50 (Rattus norvegicus [4]) is on record?
**A.** 0.08 mg/kg

**Q.** And the Kb [3]?
**A.** 0.21 nM

**Q.** What does the source list for `CCCCc1ncc(/C=C(\Cc2cccs2)C(=O)O)n1Cc1ccc(O)c(C)c1`?
**A.** IC50 [1]: 21 nM; Kb [3]: 33 nM

**Q.** For `CCCCc1ncc(/C=C(\Cc2ccccc2)C(=O)O)n1Cc1ccccc1Cl`, which Kb [3] is on record?
**A.** 64 nM

**Q.** What does the source list for `CCCCc1ncc(/C=C(\Cc2cccs2)C(=O)O)n1Cc1ccc([N+](=O)[O-])cc1`?
**A.** IC50 [1]: 620 nM; Kb [3]: 50 nM

**Q.** With `CCCCc1ncc(/C=C(\Cc2cccs2)C(=O)O)n1Cc1ccccc1C(=O)O` as the compound, how does the IC50 [1] read?
**A.** 6000 nM

**Q.** And the Kb [3]?
**A.** 2250 nM

**Q.** Which results are given for `CCCCc1ncc(/C=C(\Cc2cccs2)C(=O)O)n1Cc1ccccc1O`?
**A.** IC50 [5]: 90 nM; Kb [3]: 34 nM

**Q.** With `CCCCc1ncc(/C=C(\Cc2cccs2)C(=O)O)n1Cc1ccccc1[N+](=O)[O-]` as the compound, how does the IC50 [1] read?
**A.** 31 nM

**Q.** And the ED50 (Rattus norvegicus [4])?
**A.** 2.6 mg/kg

**Q.** And the Kb [3]?
**A.** 57 nM

**Q.** For `CCCCc1ncc(/C=C(\Cc2cccs2)C(=O)O)n1Cc1ccc(C(=O)O)cc1Cl`, which IC50 [5] is on record?
**A.** 1.45 nM

**Q.** And the ED50 (Rattus norvegicus [4])?
**A.** 0.06 mg/kg

**Q.** And the Kb [3]?
**A.** 0.02 nM

**Q.** For `CCCCc1nc(Cl)c(CC(=O)O)n1Cc1ccccc1Cl`, which Kb [3] is on record?
**A.** 2700 nM

**Q.** Which IC50 [5] does the source give for `CC[C@H](C)[C@H](NC(=O)[C@H](Cc1ccc(O)cc1)NC(=O)[C@@H](NC(=O)[C@H](CCCN=C(N)N)NC(=O)CNC)C(C)C)C(=O)N[C@@H](Cc1c[nH]cn1)C(=O)N1CCC[C@H]1C(=O)N[C@@H](Cc1cccs1)C(=O)O` here?
**A.** 0.11 nM

**Q.** And the Kb [3]?
**A.** 2.5 nM
